Measurements published in ChEMBL document CHEMBL5303300, “EUbOPEN Chemogenomics Library - Multiplex” (2023).
Where “and” joins values, the source holds several entries; their conditions need not be identical. Equal values may be shown once.

Tested on: Fibroblast
Experiment: Multiplex assay against human fibroblast
Format: toxicity, cell-based
Details: number of replicates 2
Procedure, shortened: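 Hoechst33342, BioTracker Green Microtubule Cytoskeleton Dye, MitoTracker Red and Annexin V Alexa Fluor 680 were added to live cells at seeding, and imaging on a CQ1 microscope at 37°C and 5% CO2 followed compound addition. Gating by CellPathfinder machine learning separated cells into Hoechst high-intensity objects or normal cells, then normal cells into healthy, pyknosed or fragmented nuclei, then pyknosed cells into mitotic or apoptotic. Per cents of healthy-nucleus cells are reported for the tubulin, mitochondrial-mass and membrane-permeability phenotypes.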

[1] = 12 h, 1 µM, compound concentration 1 uM
[2] = 12 h, 10 µM, compound concentration 10 uM
[3] = 24 h, 1 µM, compound concentration 1 uM
[4] = 24 h, 10 µM, compound concentration 10 uM
[5] = 48 h, 1 µM, compound concentration 1 uM
[6] = 48 h, 10 µM, compound concentration 10 uM

SMILES: CC(C)NC(=O)[C@H]1CCC[C@H]1Nc1nc(Nc2ccc(C(=O)N(C)C3CCN(C)CC3)cc2)ncc1Cl
- Population Apoptotic (%) [1]: 45% and 33%
- Population Fragmented Nuclei (%) [1]: 7% and 8%
- Population Healthy Nuclei (%) [1]: 62% and 61%
- Population Hoechst High Intensity Objects (%) [1]: 0%
- Population Membrane Permeable-Phenotype (%) [1]: 8%
- Population Mitochondria Different-Phenotype (%) [1]: 0% and 2%
- Population Mitotic Cells (%) [1]: 54% and 66%
- Population Normal (%) [1]: 100%
- Population Pyknosed Nuclei (%) [1]: 30% and 29%
- Population Tubulin-Different-Phenotype (%) [1]: 20% and 12%
- Total Cell Count [1]: 109 and 134
- Population Apoptotic (%) [2]: 62% and 51%
- Population Fragmented Nuclei (%) [2]: 19% and 12%
- Population Healthy Nuclei (%) [2]: 62% and 75%
- Population Hoechst High Intensity Objects (%) [2]: 0%
- Population Membrane Permeable-Phenotype (%) [2]: 0% and 4%
- Population Mitochondria Different-Phenotype (%) [2]: 3% and 6%
- Population Mitotic Cells (%) [2]: 37% and 48%
- Population Normal (%) [2]: 100%
- Population Pyknosed Nuclei (%) [2]: 18% and 12%
- Population Tubulin-Different-Phenotype (%) [2]: 51% and 44%
- Total Cell Count [2]: 177 and 250
- Population Apoptotic (%) [3]: 48% and 58%
- Population Fragmented Nuclei (%) [3]: 8% and 10%
- Population Healthy Nuclei (%) [3]: 60% and 59%
- Population Hoechst High Intensity Objects (%) [3]: 0%
- Population Membrane Permeable-Phenotype (%) [3]: 14% and 7%
- Population Mitochondria Different-Phenotype (%) [3]: 0%
- Population Mitotic Cells (%) [3]: 51% and 41%
- Population Normal (%) [3]: 100%
- Population Pyknosed Nuclei (%) [3]: 30%
- Population Tubulin-Different-Phenotype (%) [3]: 16% and 13%
- Total Cell Count [3]: 127 and 136
- Population Apoptotic (%) [4]: 65% and 66%
- Population Fragmented Nuclei (%) [4]: 16% and 13%
- Population Healthy Nuclei (%) [4]: 64% and 71%
- Population Hoechst High Intensity Objects (%) [4]: 0%
- Population Membrane Permeable-Phenotype (%) [4]: 2% and 0%
- Population Mitochondria Different-Phenotype (%) [4]: 9% and 6%
- Population Mitotic Cells (%) [4]: 34% and 33%
- Population Normal (%) [4]: 100%
- Population Pyknosed Nuclei (%) [4]: 18% and 15%
- Population Tubulin-Different-Phenotype (%) [4]: 40% and 28%
- Total Cell Count [4]: 171 and 258
- Population Apoptotic (%) [5]: 67% and 75%
- Population Fragmented Nuclei (%) [5]: 14%
- Population Healthy Nuclei (%) [5]: 62% and 59%
- Population Hoechst High Intensity Objects (%) [5]: 0%
- Population Membrane Permeable-Phenotype (%) [5]: 8% and 4%
- Population Mitochondria Different-Phenotype (%) [5]: 0% and 1%
- Population Mitotic Cells (%) [5]: 32% and 24%
- Population Normal (%) [5]: 100%
- Population Pyknosed Nuclei (%) [5]: 22% and 26%
- Population Tubulin-Different-Phenotype (%) [5]: 15% and 11%
- Total Cell Count [5]: 127 and 141
- Population Apoptotic (%) [6]: 78% and 82%
- Population Fragmented Nuclei (%) [6]: 17% and 12%
- Population Healthy Nuclei (%) [6]: 64% and 69%
- Population Hoechst High Intensity Objects (%) [6]: 0%
- Population Membrane Permeable-Phenotype (%) [6]: 4% and 5%
- Population Mitochondria Different-Phenotype (%) [6]: 6% and 2%
- Population Mitotic Cells (%) [6]: 21% and 17%
- Population Normal (%) [6]: 99% and 100%
- Population Pyknosed Nuclei (%) [6]: 17% and 18%
- Population Tubulin-Different-Phenotype (%) [6]: 36% and 18%
- Total Cell Count [6]: 160 and 243

SMILES: O=C1Nc2ccc(C(=O)c3ccco3)cc2C1=Cc1cc(Cl)c(O)c(Cl)c1 [GW406108X]
- Population Apoptotic (%) [1]: 28% and 31%
- Population Fragmented Nuclei (%) [1]: 8% and 6%
- Population Healthy Nuclei (%) [1]: 65% and 68%
- Population Hoechst High Intensity Objects (%) [1]: 0%
- Population Membrane Permeable-Phenotype (%) [1]: 6%
- Population Mitochondria Different-Phenotype (%) [1]: 1%
- Population Mitotic Cells (%) [1]: 71% and 68%
- Population Normal (%) [1]: 99% and 100%
- Population Pyknosed Nuclei (%) [1]: 25% and 24%
- Population Tubulin-Different-Phenotype (%) [1]: 16% and 8%
- Total Cell Count [1]: 224 and 230
- Population Apoptotic (%) [2]: 44% and 41%
- Population Fragmented Nuclei (%) [2]: 8% and 11%
- Population Healthy Nuclei (%) [2]: 69% and 67%
- Population Hoechst High Intensity Objects (%) [2]: 0% and 2%
- Population Membrane Permeable-Phenotype (%) [2]: 6% and 5%
- Population Mitochondria Different-Phenotype (%) [2]: 0% and 2%
- Population Mitotic Cells (%) [2]: 55% and 58%
- Population Normal (%) [2]: 100% and 97%
- Population Pyknosed Nuclei (%) [2]: 21% and 20%
- Population Tubulin-Different-Phenotype (%) [2]: 18% and 14%
- Total Cell Count [2]: 178 and 206
- Population Apoptotic (%) [3]: 46% and 45%
- Population Fragmented Nuclei (%) [3]: 8% and 9%
- Population Healthy Nuclei (%) [3]: 72%
- Population Hoechst High Intensity Objects (%) [3]: 0%
- Population Membrane Permeable-Phenotype (%) [3]: 5% and 4%
- Population Mitochondria Different-Phenotype (%) [3]: 0% and 1%
- Population Mitotic Cells (%) [3]: 53% and 55%
- Population Normal (%) [3]: 100%
- Population Pyknosed Nuclei (%) [3]: 18% and 17%
- Population Tubulin-Different-Phenotype (%) [3]: 15% and 10%
- Total Cell Count [3]: 248 and 224
- Population Apoptotic (%) [4]: 58% and 43%
- Population Fragmented Nuclei (%) [4]: 7% and 17%
- Population Healthy Nuclei (%) [4]: 71% and 54%
- Population Hoechst High Intensity Objects (%) [4]: 0% and 1%
- Population Membrane Permeable-Phenotype (%) [4]: 9% and 10%
- Population Mitochondria Different-Phenotype (%) [4]: 1%
- Population Mitotic Cells (%) [4]: 41% and 56%
- Population Normal (%) [4]: 100% and 98%
- Population Pyknosed Nuclei (%) [4]: 21% and 28%
- Population Tubulin-Different-Phenotype (%) [4]: 27% and 23%
- Total Cell Count [4]: 169 and 205
- Population Apoptotic (%) [5]: 70% and 55%
- Population Fragmented Nuclei (%) [5]: 10% and 9%
- Population Healthy Nuclei (%) [5]: 76% and 77%
- Population Hoechst High Intensity Objects (%) [5]: 0%
- Population Membrane Permeable-Phenotype (%) [5]: 9% and 3%
- Population Mitochondria Different-Phenotype (%) [5]: 0%
- Population Mitotic Cells (%) [5]: 29% and 44%
- Population Normal (%) [5]: 100%
- Population Pyknosed Nuclei (%) [5]: 12%
- Population Tubulin-Different-Phenotype (%) [5]: 15% and 5%
- Total Cell Count [5]: 242 and 224
- Population Apoptotic (%) [6]: 61% and 68%
- Population Fragmented Nuclei (%) [6]: 11% and 16%
- Population Healthy Nuclei (%) [6]: 66% and 56%
- Population Hoechst High Intensity Objects (%) [6]: 0% and 1%
- Population Membrane Permeable-Phenotype (%) [6]: 12% and 10%
- Population Mitochondria Different-Phenotype (%) [6]: 0% and 1%
- Population Mitotic Cells (%) [6]: 38% and 31%
- Population Normal (%) [6]: 100% and 98%
- Population Pyknosed Nuclei (%) [6]: 22% and 26%
- Population Tubulin-Different-Phenotype (%) [6]: 36% and 31%
- Total Cell Count [6]: 163 and 205
